# Measurements from different studies.
# Each line is one published result; the experiments were not run side by side.
# Target: Aurora kinase B (AURKB, Homo sapiens, UniProt Q96GD4)
Structure (SMILES),effect on,mode,technique,tested at,endpoint,value
Cc1cc(O)c(-c2ccc([C@@H](C)CN(C)C)cc2)c2c1[nH]c(=O)c1sccc12,enzyme activity,inhibitor,,0.1 µM,inhibition,21.5%
C=CC(=O)N1CCC([C@@H]2CCNc3c(C(N)=O)c(-c4ccc(Oc5ccccc5)cc4)nn32)CC1,enzyme activity,inhibitor,,1 µM,inhibition,14%
C[C@H]1CC[C@H](n2c3cnccc3c3cnc(Nc4ccc5c(n4)CCN(C(=O)CO)C5)nc32)CC1,cell-free assay,,competition with immobilised ligand,1 µM,remaining binding,34%
C#Cc1cc(-c2cc(Nc3nc(N[C@@H](C)c4ccc(F)cn4)ncc3Cl)n[nH]2)ccc1C=O,enzyme activity,inhibitor,,0.2 µM,inhibition,16.6%
CN1CCN(C(=O)c2ccc(NC(=O)Nc3ccc(N(C)c4ccnc(Nc5ccc(CS(C)(=O)=O)cc5)n4)cc3)cc2)CC1,binding,,competition with immobilised ligand,1 µM,remaining binding,0.4%
CO[C@@H]1[C@H](N(C)C(=O)c2ccccc2)C[C@H]2O[C@]1(C)n1c3ccccc3c3c4c(c5c6ccccc6n2c5c31)C(=O)NC4,enzyme activity,inhibitor,,1 µM,inhibition,94%
C1=C/COCc2cc(ccc2OCCN2CCCC2)Nc2nccc(n2)-c2cccc(c2)COC/1,binding,,,0.1 µM,remaining binding,100%
C#Cc1cnc(Nc2ccnc(CO)c2)nc1Nc1ccccc1S(C)(=O)=NC#N (stereo not drawn),cell-free assay,,,1 µM,remaining signal,< 10%
COc1ccc2oc(-c3ccc4nc(N)oc4c3)c/c(=N\c3ccccc3NC(=O)CCN)c2c1,cell-free assay,,,1 µM,remaining signal,99%
CCCCC(=O)Nc1ccc(-c2ccc3ncn(CCC)c(=O)c3c2)cn1,binding,,competition with immobilised ligand,0.5 µM,remaining binding,76%
CC(=O)ON=C1C=CC(=C(C#N)c2ccccc2)C=C1,enzyme activity,inhibitor,ADP detection,2 µM,activity vs control,96%
N#Cc1ccc(NC(=O)Nc2ccccc2)cc1,cell-free assay,,competition with immobilised ligand,25 µM,remaining binding,82%
